Reference: ChEMBL document CHEMBL3860029, “Maximiscin Induces DNA Damage, Activates DNA Damage Response Pathways, and Has Selective Cytotoxic Activity against a Subtype of Triple-Negative Breast Cancer” (J Nat Prod, 2016)
The source made the active and inactive calls. No cut-off for these calls is given here.

What was measured:
[1] = Cytotoxicity against human HCC70 cells after 48 hrs by SRB assay; format: functional; settings: HCC70, 48 h, read-out: LC50 (the source's name)
Method in brief: (§1)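 Cells grown in RPMI-1640 with 50 µg/mL gentamicin and 10% FBS at 37°C, 5% CO2, and passaged under 3 months after revival. Sulforhodamine B assay after 48 h of compound exposure, with cell density measured at time of treatment (T0). LC50 (50% cell death vs T0) interpolated by nonlinear regression. At least 3 independent experiments, each concentration in triplicate.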

MDA-MB-468 [2] = test: Induction of DNA double stranded break in human MDA-MB-468 cells assessed as increase in gamma-H2A.X foci at 1 to 10 uM after 18 hrs by nucblue staining based immunofluorescent microscopic analysis; format: functional, cell-based
Method in brief: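 MDA-MB-468 cells on glass coverslips, adhered overnight, then exposed 18 h. Paraformaldehyde fixation, blocking in 10% bovine calf serum/DPBS 20 min at room temperature, then anti-γ-H2A.X in 1% BSA/0.3% Triton X-100. Detection with Alexa Fluor 594 secondary and NucBlue nuclear counterstain at 60× objective. Two independent experiments, each concentration in duplicate.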

BT-549 = test: Selectivity ratio of LC50 for human BT549 cells to LC50 for human MDA-MB-468 cells; format: functional
Method in brief: (§2)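 Both LC50s come from 48 h sulforhodamine B assays, with T0 density measured at treatment. LC50 is 50% cell death vs T0, interpolated by nonlinear regression. At least 3 independent experiments, concentrations in triplicate. MDA-MB-468, HCC70 and BT-549 were grown in RPMI-1640. MDA-MB-231 and MDA-MB-453 were grown in IMEM.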

[3] = Cytotoxicity against human MDA-MB-453 cells after 48 hrs by SRB assay; format: functional; settings: MDA-MB-453, 48 h, read-out: LC50 (the source's name)
Method in brief: as §1, with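 “in IMEM” for “in RPMI-1640”, “with 25” for “with 50”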

Mus musculus = test: Toxicity in athymic nude mouse xenografted with human MDA-MB-468 cells assessed as weight loss at 5 mg/kg, ip administered daily for 21 days […] relative to control; format: organism-based; settings: in vivo, 504 h
Method in brief: (§3)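 Female athymic nude mice implanted s.c. bilaterally in each flank with 2 × 10^6 MDA-MB-468 cells in DPBS plus Matrigel. Dosing began at tumor volume of at least 150 mm3, with 7 or 8 tumors/group. Dose was 5 mg/kg i.p. daily for 21 days in 2.5% DMSO/2.5% Kolliphor EL in DPBS; controls untreated. Mice weighed and examined daily; calipers twice weekly; volume = length × width × height.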

[4] = Selectivity ratio of LC50 for human MDA-MB-231 cells to LC50 for human MDA-MB-468 cells; format: functional; method in brief: as §2
[5] = Cytotoxicity against human BT549 cells after 48 hrs by SRB assay; format: functional; settings: BT-549, 48 h, read-out: LC50 (the source's name); method in brief: as §1
HCC70 = test: Selectivity ratio of LC50 for human HCC70 cells to LC50 for human MDA-MB-468 cells; format: functional; method in brief: as §2
[6] = biological target: T1, Serine/threonine-protein kinase Chk1 (Homo sapiens) (UniProt O14757); test: Induction of CHK1 phosphorylation at S345-residue in human MDA-MB-468 cells at 1 uM after 4 hrs by immunoblot analysis; format: cell-based
T1 sequence (whole entry): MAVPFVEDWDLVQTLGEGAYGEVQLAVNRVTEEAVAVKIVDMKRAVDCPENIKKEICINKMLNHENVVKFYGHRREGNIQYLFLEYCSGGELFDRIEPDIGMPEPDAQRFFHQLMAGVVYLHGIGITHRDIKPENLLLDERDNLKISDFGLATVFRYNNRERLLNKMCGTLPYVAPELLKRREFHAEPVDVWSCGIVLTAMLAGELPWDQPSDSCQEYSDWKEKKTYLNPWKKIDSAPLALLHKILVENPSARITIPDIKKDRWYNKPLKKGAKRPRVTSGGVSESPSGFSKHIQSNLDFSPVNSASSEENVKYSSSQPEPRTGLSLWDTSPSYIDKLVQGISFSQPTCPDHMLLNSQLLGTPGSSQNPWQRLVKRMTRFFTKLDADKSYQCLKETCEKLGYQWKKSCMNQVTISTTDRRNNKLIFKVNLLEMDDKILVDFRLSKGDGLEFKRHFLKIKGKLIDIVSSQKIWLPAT
Method in brief: (§4)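 Whole-cell lysates of MDA-MB-468 cells taken after vehicle or compound treatment for the stated times. Lysis buffer held protease inhibitors, PMSF and Na3VO4. Equal protein run on SDS-PAGE, blotted to PVDF and probed for phospho-S345-Chk1, phospho-T68-Chk2 and phospho-S15-p53 alongside total proteins and β-actin. Read by near-infrared fluorescent secondaries.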

[7] = Cell cycle arrest in human MDA-MB-468 cells assessed as accumulation at G0/G1 phase at 1 to 10 uM after 18 hrs by propidium iodide staining based FACS analysis; format: functional
Method in brief: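 MDA-MB-468 cells (RPMI-1640, 10% FBS, gentamicin) exposed to vehicle (DMSO) or compound for 18 h. Cells harvested and stained with Krishan's reagent (PI). DNA content read on a Muse Cell Analyzer to give phase distribution. n = 3; two-way ANOVA with Dunnett's post-hoc test.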

[8] = biological target: Serine/threonine-protein kinase Chk2 (Homo sapiens) (UniProt O96017); test: Induction of CHK2 phosphorylation at T68-residue in human MDA-MB-468 cells at 1 uM after 2 hrs by immunoblot analysis; format: cell-based; method in brief: as §4
Serine/threonine-protein kinase Chk2 (Homo sapiens), sequence (O96017 whole entry): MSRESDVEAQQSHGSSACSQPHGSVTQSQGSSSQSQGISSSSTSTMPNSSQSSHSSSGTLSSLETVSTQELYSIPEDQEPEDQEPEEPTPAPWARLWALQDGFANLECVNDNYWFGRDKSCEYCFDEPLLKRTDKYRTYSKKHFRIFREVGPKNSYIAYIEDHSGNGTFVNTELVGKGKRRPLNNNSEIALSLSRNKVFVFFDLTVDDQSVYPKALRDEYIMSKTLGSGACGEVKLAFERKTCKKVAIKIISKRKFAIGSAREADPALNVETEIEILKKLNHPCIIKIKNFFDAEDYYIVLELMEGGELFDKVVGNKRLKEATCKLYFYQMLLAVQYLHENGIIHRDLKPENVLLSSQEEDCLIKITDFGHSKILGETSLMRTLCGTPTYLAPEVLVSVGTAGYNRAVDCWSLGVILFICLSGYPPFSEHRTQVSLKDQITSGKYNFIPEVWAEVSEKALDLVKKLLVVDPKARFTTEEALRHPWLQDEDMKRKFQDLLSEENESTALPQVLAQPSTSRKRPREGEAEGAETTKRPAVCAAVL

[9] = biological target: Cellular tumor antigen p53 (Homo sapiens) (UniProt P04637); test: Induction of p53 phosphorylation at serine15 in human MDA-MB-468 cells after 2 hrs at 1 uM by immunoblot analysis; format: cell-based; method in brief: as §4
Cellular tumor antigen p53 (Homo sapiens), sequence (P04637 whole entry, looked up): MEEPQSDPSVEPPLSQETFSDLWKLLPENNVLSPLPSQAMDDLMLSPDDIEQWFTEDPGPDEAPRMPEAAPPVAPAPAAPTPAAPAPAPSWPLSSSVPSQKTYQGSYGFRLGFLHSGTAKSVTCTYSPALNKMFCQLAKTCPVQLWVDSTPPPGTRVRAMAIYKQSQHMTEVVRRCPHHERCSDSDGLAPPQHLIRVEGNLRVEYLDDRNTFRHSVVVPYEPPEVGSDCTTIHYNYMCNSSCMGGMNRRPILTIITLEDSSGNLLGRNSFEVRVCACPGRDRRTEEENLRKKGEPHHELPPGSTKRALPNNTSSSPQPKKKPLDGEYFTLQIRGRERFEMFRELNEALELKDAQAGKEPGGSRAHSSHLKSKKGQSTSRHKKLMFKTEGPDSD

MDA-MB-468 [10] = test: Antitumor activity against human MDA-MB-468 cells xenografted in athymic nude mouse assessed as tumor growth inhibition at 5 mg/kg, ip administered daily for 21 days measured on day 21 post dose relative to control; format: functional, organism-based; method in brief: as §3
[11] = Cytotoxicity against human MDA-MB-231 cells after 48 hrs by SRB assay; format: functional; settings: MDA-MB-231, 48 h, read-out: LC50 (the source's name)
Method in brief: as §1, with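 “in IMEM” for “in RPMI-1640”, “with 25” for “with 50”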

[12] = Selectivity ratio of LC50 for human MDA-MB-453 cells to LC50 for human MDA-MB-468 cells; format: functional; method in brief: as §2
[13] = biological target: Cellular tumor antigen p53 (Homo sapiens) (UniProt P04637); test: Induction of p53 phosphorylation at serine15 in whole cell human MDA-MB-468 cell lysates at 1 uM by antibody microarray assay; format: cell-based; settings: TDE = time-dependent effect
Method in brief: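 MDA-MB-468 whole-cell lysates, prepared as for immunoblotting after early post-treatment time points, applied to a PathScan intracellular signaling antibody array with fluorescent readout. Near-infrared signals imaged and quantified.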

[14] = Cytotoxicity against human MDA-MB-468 cells after 48 hrs by SRB assay; format: functional; settings: MDA-MB-468, 48 h, read-out: LC50 (the source's name); method in brief: as §1

Row | Structure (SMILES) | CC50 [1] | Activity (MDA-MB-468 [2]) | RatioLC50 (BT-549) | CC50 [3] | Activity (Mus musculus) | RatioLC50 [4] | CC50 [5] | RatioLC50 (HCC70) | Activity [6] | Activity [7] | Activity [8] | Activity [9] | TGI (MDA-MB-468 [10]) | CC50 [11] | RatioLC50 [12] | Activity [13] | CC50 [14]
1 | C=C[C@@H]1C[C@H](C)C[C@H](C)[C@H]1c1c(O)ccn(O[C@@H]2C(C(=O)OC)=C[C@@H](O)[C@@H](O)[C@H]2O)c1=O | 39000 nM | Dose-dependent effect | 25 - 100 | 15000 nM | 12% | 25 - 100 | 15000 nM | 25 - 100 | Active | Active | Active | Active | Active | 60000 nM | 25 - 100 | Tde | 600 nM
2 | CC(=O)O[C@H]1C(=O)[C@@]2(C)[C@H]([C@H](OC(=O)c3ccccc3)[C@]3(O)C[C@H](OC(=O)[C@H](O)[C@@H](NC(=O)c4ccccc4)c4ccccc4)C(C)=C1C3(C)C)[C@]1(OC(C)=O)CO[C@@H]1C[C@@H]2O [PACLITAXEL] | > 31.2 nM | – | – | 8.2 nM | – | – | 18 nM | – | – | – | – | – | – | > 62.5 nM | – | – | 9.8 nM
